Measurements published in PMC3672268 (Molecular pharmaceutics, 2013).

B1: SCGB3A2: purified recombinant mouse secretoglobin 3A2 protein, given as treatment for PF (protein, UniProt Q920H1 22-91, looked up)
Secretoglobin family 3A …: LLINRLPVVDKLPVPLDDIIPSFDPLKMLLKTLGISVEHLVTGLKKCVDELGPEASEAVKKLLEALSHLV

Key:
Type in all cases: in vivo, C57BL/6N mice
[1] = Body weight in BLM-induced mouse PF model; details: mice that received BLM, no SCGB3A2 treatment
Procedure, shortened: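 C57BL/6N mice (7–8 weeks old, n = 10 per group) received one intratracheal dose of BLM (1.5 units/kg) by intubation, or PBS as control. Body weight was tracked over the 21-day study and expressed relative to the group's average day 0 weight, which was set as 100%.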

Mmp2 mRNA = test: Quantitative RT-PCR of Mmp2 mRNA in lungs of PF model; details: for increase of Mmp2 mRNA level vs PBS-treated control lungs: qRT-PCR normalised to β-actin, mean ± SD
Procedure, shortened: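 Mouse lung Mmp2 mRNA was measured by qRT-PCR (Superscript II RT) with gene-specific Mmp2 and β-actin primers. Cycling was 50 °C for 2 min and 95 °C for 10 min, then 40 cycles of 95 °C for 15 s and 60 °C for 40 s. Values were normalised to β-actin by ΔΔCt, with day-21 PBS lungs set as 1. Samples were taken on days 7/14/21 post-BLM; mean ± SD.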

collagen fibers = test: Masson's trichrome staining of collagen in lung sections; details: day 21; SCGB3A2 0.25 mg/kg/day i.v. for five days from day 7 after BLM
Procedure, shortened: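 Lungs were inflated and fixed in 4% paraformaldehyde, embedded in paraffin, cut into 4-μm whole-lung sections and stained with Masson's trichrome (collagen blue), with H&E alongside. Lungs were collected on day 21.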

MMP-2 [2] = biological target: MMP-2 (Mus musculus, UniProt P33434); test: Fluorescence microscopy of cleaved MMP-P12 in lung sections; details: SCGB3A2-treated lung sections
MMP-2 (Mus musculus, UniProt P33434), sequence (P33434 110-662): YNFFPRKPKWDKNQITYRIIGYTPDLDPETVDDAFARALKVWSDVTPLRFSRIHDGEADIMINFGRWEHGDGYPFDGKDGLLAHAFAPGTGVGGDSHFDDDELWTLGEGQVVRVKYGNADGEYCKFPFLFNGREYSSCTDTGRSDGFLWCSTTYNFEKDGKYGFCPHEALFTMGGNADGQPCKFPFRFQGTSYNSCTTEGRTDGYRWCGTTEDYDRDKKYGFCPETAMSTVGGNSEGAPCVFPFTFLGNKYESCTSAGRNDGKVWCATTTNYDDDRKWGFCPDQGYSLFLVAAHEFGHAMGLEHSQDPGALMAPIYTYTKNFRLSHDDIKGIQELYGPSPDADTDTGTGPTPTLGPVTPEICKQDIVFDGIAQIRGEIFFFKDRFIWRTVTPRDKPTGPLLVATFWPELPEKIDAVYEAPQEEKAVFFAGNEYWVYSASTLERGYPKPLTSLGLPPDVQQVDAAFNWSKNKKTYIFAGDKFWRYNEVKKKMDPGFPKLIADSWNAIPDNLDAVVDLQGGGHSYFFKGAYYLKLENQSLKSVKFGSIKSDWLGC
Procedure, shortened: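 Fibrotic mouse lungs were frozen, and 10 μm sections were air-dried, fixed in cold acetone for 20 min, air-dried for 30 min at RT and blocked with 10% BSA for 30 min. Sections were incubated with rabbit anti-MMP2 (10 μg/mL) for 60 min at RT in the dark, then Cy3 donkey anti-rabbit, and mounted in DAPI. Cy5.5 from the cleaved probe was viewed directly by epifluorescence at ×400.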

MMP-2 [3] = test: Western blot of active MMP-2 protein in lungs; details: day 21 PF model, SCGB3A2-treated
Procedure, shortened: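 Minced lung was lysed in RIPA buffer (Tris, NaCl, SDS, deoxycholate, Triton X-100, EDTA, NaF, orthovanadate) with protease inhibitors. Lysates were reduced, run on 10% SDS-PAGE, transferred to PVDF and blocked in TBS-Tween with 5% milk. Blots were probed with rabbit anti-MMP-2 ([…]) and β-actin, then an HRP secondary, and read by chemiluminescence on film or imager. Lungs were taken on day 21.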

Row | MMP-P12 cleavage (green) and MMP-2 (red) signals in lung sections (MMP-2 [2]) | Molecule | body weight loss by day 21 [1] | increase of Mmp2 mRNA level vs PBS-treated control lungs (Mmp2 mRNA; day 7 post-BLM administration) [folds] | increase of Mmp2 mRNA level vs PBS-treated control lungs (Mmp2 mRNA; day 14 post-BLM administration) [folds] | increase of Mmp2 mRNA level vs PBS-treated control lungs (Mmp2 mRNA; day 21 post-BLM administration) [folds] | collagen expression in lungs vs BLM only-treated group (collagen fibers) | active MMP-2 protein expression vs no treatment group (MMP-2 [3]) | Mmp2 mRNA expression vs no treatment group (Mmp2 mRNA; day 21 PF model, SCGB3A2-treated, qRT-PCR)
1 | – | bleomycin [BLM] | ~ 20% | 4.25±0.84 | 6±1.05 | 9±1.87 | – | – | –
2 | weak | B1 | – | – | – | – | much lower | decreased | decreased
